Laboratory results: ChEMBL document CHEMBL1144909, “Design, synthesis, and biological evaluation of a series of fluoroquinoanthroxazines with contrasting dual mechanisms of action against topoisomerase II and G-quadruplexes” (J Med Chem, 2003)
The source made the active and inactive calls. The calls are words filed in the database; no cut-off is given here.

Tests used:
[1] = target: T1, DNA topoisomerase II (Homo sapiens) (UniProt P11388+Q02880); assay: Inhibition against decatenation activity of DNA topoisomerase II at a concentration of 3.2 uM; type: protein assay
Method in brief: (§1)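 Human topoisomerase II (2 units) was then added for 30 min at 37 °C. Sarkosyl stop; products resolved on 1% agarose with ethidium bromide; decatenated kDNA quantified by densitometry.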

RPMI-8226 [2] = assay: Cytotoxicity of compound against 8226/DOX1V cells; type: functional, Homo sapiens
Method in brief: (§2)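 MTT assay. Exponentially growing cells (1–2 × 10^3 per well) seeded day 0; graded compound concentrations added day 1; on day 4, MTT (1 mg/mL in DPBS) added for 4 h at 37 °C. 8226/S (RPMI 8226 myeloma) and doxorubicin-resistant, topoisomerase II-reduced 8226/DOX1V; MCF7 breast cells. Myeloma values are the mean ± SD of four experiments; IC50 in μM.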

[3] = target: T2, DNA polymerase I, thermostable (Thermus aquaticus, UniProt P19821); assay: Inhibition of Taq DNA polymerase
T2 sequence (P19821 whole entry): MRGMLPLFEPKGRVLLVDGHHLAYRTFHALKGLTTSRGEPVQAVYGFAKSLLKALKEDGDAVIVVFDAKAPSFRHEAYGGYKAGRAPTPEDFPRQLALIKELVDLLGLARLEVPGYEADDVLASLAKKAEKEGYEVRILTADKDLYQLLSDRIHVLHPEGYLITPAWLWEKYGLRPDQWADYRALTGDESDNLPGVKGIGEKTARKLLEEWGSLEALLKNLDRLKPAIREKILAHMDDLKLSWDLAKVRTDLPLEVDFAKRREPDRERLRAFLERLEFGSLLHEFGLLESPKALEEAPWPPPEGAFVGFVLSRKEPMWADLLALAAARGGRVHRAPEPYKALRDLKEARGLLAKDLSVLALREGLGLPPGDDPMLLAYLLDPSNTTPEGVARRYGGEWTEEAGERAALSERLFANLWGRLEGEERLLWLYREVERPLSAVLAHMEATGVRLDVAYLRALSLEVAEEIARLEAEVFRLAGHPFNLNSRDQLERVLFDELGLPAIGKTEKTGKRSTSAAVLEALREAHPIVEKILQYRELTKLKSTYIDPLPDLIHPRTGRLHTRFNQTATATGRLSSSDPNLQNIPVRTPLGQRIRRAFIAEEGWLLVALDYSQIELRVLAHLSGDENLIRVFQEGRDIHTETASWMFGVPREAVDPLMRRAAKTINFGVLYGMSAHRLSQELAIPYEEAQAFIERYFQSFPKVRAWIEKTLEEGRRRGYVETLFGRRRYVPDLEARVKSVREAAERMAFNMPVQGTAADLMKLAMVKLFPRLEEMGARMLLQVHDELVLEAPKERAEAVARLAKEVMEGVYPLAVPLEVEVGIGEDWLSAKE

MCF7 = assay: Cytotoxicity of compound was tested against MCF-7 breast cancer cells; type: functional, cell-based; conditions: Homo sapiens; method in brief: as §2
[4] = target: T2, DNA polymerase I, thermostable; assay: Inhibition of Taq DNA polymerase by TRAP assay
[5] = Ratio of cytotoxicity of DOX1V/S cells; type: functional
Method in brief: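 Ratio of IC50 in 8226/DOX1V (doxorubicin-resistant, reduced topoisomerase II) to IC50 in parental 8226/S. Both IC50s come from a 3-day MTT assay, each the mean of four experiments.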

RPMI-8226 [6] = assay: Cytotoxicity of compound against 8226/S cells; type: functional, Homo sapiens; method in brief: as §2
[7] = target: T1, DNA topoisomerase II (Homo sapiens); assay: Inhibition against decatenation activity of DNA topoisomerase II at a concentration of 100 uM; type: protein assay; method in brief: as §1

inhibition [1] | IC50 [3] | IC50 [4] | inhibition [7] | SMILES | Average (RPMI-8226 [2]) | IC50 (MCF7) | Ratio [5] | Average (RPMI-8226 [6])
50% | – | – | – | N[C@H]1CCN(c2c(F)cc3c(=O)c(C(=O)O)cn4c3c2Oc2ccccc2-4)C1 | – | – | – | –
– | 0.06 µM | 5.6 µM | inactive | N[C@@H]1CCN(c2c(F)cc3c(=O)c(C(=O)O)cn4c3c2Oc2c-4ccc3c2ccc2ccccc23)C1 | 0.501 µM | 0.46 µM | 1.55 | 0.324 µM
– | – | – | – | COc1cccc2c1C(=O)c1c(O)c3c(c(O)c1C2=O)C[C@@](O)(C(=O)CO)C[C@@H]3O[C@H]1C[C@H](N)[C@H](O)[C@H](C)O1 [DOXORUBICIN] | 0.32 µM | – | 8.65 | 0.037 µM
– | 5.7 µM | – | inactive | N[C@H]1CCN(c2c(F)cc3c(=O)c(C(=O)O)cn4c3c2Oc2cc3c(ccc5ccccc53)cc2-4)C1 | >10 µM | 14.2 µM | – | >10 µM
– | 0.67 µM | 21 µM | inactive | N[C@H]1CCN(c2c(F)cc3c(=O)c(C(=O)O)cn4c3c2Oc2c-4ccc3c2ccc2ccccc23)C1 | 2.775 µM | 1.1 µM | 4.02 | 0.69 µM
– | 2.4 µM | – | inactive | N[C@@H]1CCN(c2c(F)cc3c(=O)c(C(=O)O)cn4c3c2Oc2cc3c(ccc5ccccc53)cc2-4)C1 | >10 µM | 4.3 µM | – | 5.46 µM
